Laboratory results reported in ChEMBL document CHEMBL5303300, “EUbOPEN Chemogenomics Library - Multiplex” (2023).
Several values for one entry are separate records, joined by “and”; a condition that tells them apart may be missing. Identical values can stand only once.

System: Fibroblast
Assay: Multiplex assay against human fibroblast
Type: toxicity, cell-based
Conditions: number of replicates 2
In short: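 Cells stained live at seeding with Hoechst33342, BioTracker Green Microtubule Cytoskeleton Dye, MitoTracker Red and Annexin V Alexa Fluor 680 were imaged on a CQ1 microscope at 37°C and 5% CO2 after compound addition. Their classification by CellPathfinder machine-learning gating ran from Hoechst high-intensity objects versus normal cells, to healthy, pyknosed or fragmented nuclei among normal cells, to mitotic or apoptotic among pyknosed cells. Tubulin, mitochondrial-mass and membrane-permeability phenotypes are per cents of healthy-nucleus cells.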

[1] = 12 h, 10 µM, compound concentration 10 uM
[2] = 24 h, 10 µM, compound concentration 10 uM
[3] = 48 h, 10 µM, compound concentration 10 uM
[4] = 12 h, 1 µM, compound concentration 1 uM
[5] = 24 h, 1 µM, compound concentration 1 uM
[6] = 48 h, 1 µM, compound concentration 1 uM

CN[C@@H]1C[C@H]2O[C@@](C)([C@@H]1OC)n1c3ccccc3c3c4c(c5c6ccccc6n2c5c31)C(=O)NC4 [STAUROSPORINE]
Population Apoptotic (%) [1]: 76% and 73% and 72% and 71% | Population Fragmented Nuclei (%) [1]: 16% and 10% and 13% | Population Healthy Nuclei (%) [1]: 10% and 6% and 14% and 9% | Population Hoechst High Intensity Objects (%) [1]: 0% and 1% | Population Membrane Permeable-Phenotype (%) [1]: 20% and 15% and 7% | Population Mitochondria Different-Phenotype (%) [1]: 0% and 2% | Population Mitotic Cells (%) [1]: 23% and 26% and 27% and 28% | Population Normal (%) [1]: 99% and 100% and 98% | Population Pyknosed Nuclei (%) [1]: 72% and 82% and 74% | Population Tubulin-Different-Phenotype (%) [1]: 14% and 10% and 4% | Population Apoptotic (%) [2]: 95% and 88% and 87% | Population Fragmented Nuclei (%) [2]: 15% and 21% and 13% | Population Healthy Nuclei (%) [2]: 5% and 3% and 4% and 2% | Population Hoechst High Intensity Objects (%) [2]: 0% and 1% | Population Membrane Permeable-Phenotype (%) [2]: 50% [middle of 4 runs] | Population Mitochondria Different-Phenotype (%) [2]: 0% | Population Mitotic Cells (%) [2]: 4% and 11% and 12% | Population Normal (%) [2]: 100% and 99% and 98% | Population Pyknosed Nuclei (%) [2]: 78% and 74% and 82% and 84% | Population Tubulin-Different-Phenotype (%) [2]: 50% [middle of 4 runs] | Population Apoptotic (%) [3]: 99% and 93% and 92% and 91% | Population Fragmented Nuclei (%) [3]: 27% and 28% and 20% and 22% | Population Healthy Nuclei (%) [3]: 3% and 4% and 7% and 6% | Population Hoechst High Intensity Objects (%) [3]: 0% | Population Membrane Permeable-Phenotype (%) [3]: 66% [middle of 4 runs] | Population Mitochondria Different-Phenotype (%) [3]: 0% and 20% | Population Mitotic Cells (%) [3]: 0% and 6% and 7% and 8% | Population Normal (%) [3]: 100% and 99% | Population Pyknosed Nuclei (%) [3]: 69% and 66% and 72% and 71% | Population Tubulin-Different-Phenotype (%) [3]: 50% and 55% and 45% and 60%

C=CC(=O)Nc1ccc2[nH]c(=O)n(C3CCN(Cc4ccc(-c5ccc6c(c5)NC(=O)CO6)cc4)CC3)c2c1 [RL2578]
Population Apoptotic (%) [4]: 34% and 40% | Population Fragmented Nuclei (%) [4]: 12% and 8% | Population Healthy Nuclei (%) [4]: 72% and 66% | Population Hoechst High Intensity Objects (%) [4]: 0% | Population Membrane Permeable-Phenotype (%) [4]: 4% | Population Mitochondria Different-Phenotype (%) [4]: 3% | Population Mitotic Cells (%) [4]: 65% and 60% | Population Normal (%) [4]: 100% | Population Pyknosed Nuclei (%) [4]: 15% and 25% | Population Tubulin-Different-Phenotype (%) [4]: 13% and 15% | Total Cell Count [4]: 173 and 180 | Population Apoptotic (%) [1]: 46% and 29% | Population Fragmented Nuclei (%) [1]: 26% and 23% | Population Healthy Nuclei (%) [1]: 65% and 67% | Population Hoechst High Intensity Objects (%) [1]: 0% | Population Membrane Permeable-Phenotype (%) [1]: 5% and 4% | Population Mitochondria Different-Phenotype (%) [1]: 0% and 4% | Population Mitotic Cells (%) [1]: 53% and 70% | Population Normal (%) [1]: 99% and 100% | Population Pyknosed Nuclei (%) [1]: 8% | Population Tubulin-Different-Phenotype (%) [1]: 45% and 35% | Total Cell Count [1]: 324 and 315 | Population Apoptotic (%) [5]: 48% and 55% | Population Fragmented Nuclei (%) [5]: 6% and 14% | Population Healthy Nuclei (%) [5]: 73% and 65% | Population Hoechst High Intensity Objects (%) [5]: 0% | Population Membrane Permeable-Phenotype (%) [5]: 3% | Population Mitochondria Different-Phenotype (%) [5]: 4% and 0% | Population Mitotic Cells (%) [5]: 51% and 44% | Population Normal (%) [5]: 100% | Population Pyknosed Nuclei (%) [5]: 19% and 20% | Population Tubulin-Different-Phenotype (%) [5]: 18% and 19% | Total Cell Count [5]: 169 and 214 | Population Apoptotic (%) [2]: 63% and 50% | Population Fragmented Nuclei (%) [2]: 29% and 26% | Population Healthy Nuclei (%) [2]: 65% and 69% | Population Hoechst High Intensity Objects (%) [2]: 0% | Population Membrane Permeable-Phenotype (%) [2]: 2% | Population Mitochondria Different-Phenotype (%) [2]: 5% and 4% | Population Mitotic Cells (%) [2]: 36% and 50% | Population Normal (%) [2]: 99% | Population Pyknosed Nuclei (%) [2]: 5% and 3% | Population Tubulin-Different-Phenotype (%) [2]: 36% and 24% | Total Cell Count [2]: 377 and 407 | Population Apoptotic (%) [6]: 86% and 67% | Population Fragmented Nuclei (%) [6]: 14% and 17% | Population Healthy Nuclei (%) [6]: 71% and 65% | Population Hoechst High Intensity Objects (%) [6]: 0% | Population Membrane Permeable-Phenotype (%) [6]: 5% and 6% | Population Mitochondria Different-Phenotype (%) [6]: 0% | Population Mitotic Cells (%) [6]: 13% and 32% | Population Normal (%) [6]: 100% and 99% | Population Pyknosed Nuclei (%) [6]: 14% and 17% | Population Tubulin-Different-Phenotype (%) [6]: 14% and 8% | Total Cell Count [6]: 160 and 217 | Population Apoptotic (%) [3]: 78% and 76% | Population Fragmented Nuclei (%) [3]: 29% | Population Healthy Nuclei (%) [3]: 66% and 67% | Population Hoechst High Intensity Objects (%) [3]: 0% | Population Membrane Permeable-Phenotype (%) [3]: 0% and 2% | Population Mitochondria Different-Phenotype (%) [3]: 2% and 1% | Population Mitotic Cells (%) [3]: 21% and 23% | Population Normal (%) [3]: 100% and 99% | Population Pyknosed Nuclei (%) [3]: 4% and 2% | Population Tubulin-Different-Phenotype (%) [3]: 18% and 13% | Total Cell Count [3]: 424 and 452
